Screening results: PubChem BioAssay, Sanford-Burnham Center for Chemical Genomics
Compounds with a hit are over-represented: about 2.5% of the library has one in this group of screens.
SENP8 block-1: blocks the human protease SENP8 | Q96LD8 | AID 2540 | 1.2% of 330,000 active | inhibition, % at 10 µM | purified SENP8, Z-RLRGG-aminoluciferin cleavage, luminescence; in the data active = inhibition above about 50%
SENP6 block: inhibitors of human SENP6 protease. Recombinant SENP6 catalytic domain, aminoluciferin luminescence. inhibition, % at 10 µM. 1.8% of 330,000 active;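 active = inhibition above about 50% at the single tested dose, limit read from the data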;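 note: plate controls were DMSO wells with enzyme for no effect and DMSO wells lacking enzyme for full effect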
SENP8 block-2: SENP8 (human) protease inhibition. 0.64% of 360,000 active. inhibition, % at 20 µM. AID 602440. Q96LD8. recombinant SENP8, Nedd8 substrate fluorescence; in the data active = inhibition mostly above about 40%, no sharp cut-off; inactive = mostly below about 27%
SENP1 FRET inh: blocks the human SENP1 SUMO protease catalytic domain | Q9P0U3 | recombinant SENP1 catalytic domain, CyPet-SUMO1-YPet FRET cleavage | inhibition, % at 10 µM | 0.21% of 360,000 active | AID 624204;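 active = inhibition at least 30% at 10 µM, raw YFP signal under a set limit, fluorescence ratio 0.5 to 1.5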;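 note: 0% = enzyme with DMSO and 100% = no enzyme wells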
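Test system: hSENP1 catalytic domain, recombinant; Amount: 20 pM final SENP1 enzyme; Medium: Tris pH 8 buffer plus EDTA, NaCl, BME, BSA, NP40, catalase; Schedule: 50 min enzyme reaction, room temperature, light-protected; Technique: FRET fluorescence in CFP and YFP emission channels; Controls: no-enzyme wells low, DMSO-plus-enzyme wells high control.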
SENP7 inh: blocks the human protease SENP7; Q9BQF6; recombinant SENP7, Z-RLRGG-aminoluciferin luminescence, 40 min; inhibition, % at 5 µM; 1.5% of 330,000 active;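 active = inhibition above about 50% at the single test dose, limit read from the data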;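 note: plate controls were DMSO with enzyme for no effect and no enzyme buffer wells for full effect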
Target sequence (Q9BQF6 706-1050 limits assumed): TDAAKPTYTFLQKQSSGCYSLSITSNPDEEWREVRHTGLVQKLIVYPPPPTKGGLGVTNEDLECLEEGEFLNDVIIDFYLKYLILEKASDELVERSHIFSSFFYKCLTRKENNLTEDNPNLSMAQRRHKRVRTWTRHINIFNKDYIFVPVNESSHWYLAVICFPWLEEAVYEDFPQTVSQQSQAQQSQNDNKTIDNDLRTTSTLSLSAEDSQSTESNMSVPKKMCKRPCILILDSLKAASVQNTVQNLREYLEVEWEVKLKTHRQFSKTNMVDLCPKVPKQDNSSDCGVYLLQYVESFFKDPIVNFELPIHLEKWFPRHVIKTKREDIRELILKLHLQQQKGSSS
SENP8 conf: human SENP8 inhibition, confirmed; shares compounds with SENP7 inh; Recombinant SENP8, Z-RLRGG-aminoluciferin luminescence, 60 min; inhibition, % at 12.5 µM; 40% of 6,200 active;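 active = mean inhibition across replicates above about 50%, limit read from the data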
SENP6 conf: confirmation of human SENP6 protease inhibitors | AID 488915 | inhibition, % at 12.5 µM | 58% of 6,200 active | shares compounds with SENP7 inh | recombinant SENP6, Z-RLRGG-aminoluciferin luminescence
SENP7 conf: human SENP7 inhibition, confirmed; shares compounds with SENP7 inh; recombinant SENP7, Z-RLRGG-aminoluciferin luminescence, 40 min; inhibition, % at 12.5 µM; 69% of 6,200 active
Casp3 select: caspase-3 inhibition (SENP selectivity assay); shares compounds with SENP7 inh; purified caspase-3, Z-DEVD-aminoluciferin luminescence, 60 min; inhibition, % at 12.5 µM; 60% of 6,200 active; AID 488918;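 active = mean inhibition above about 50%, limit read from the data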;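 note: plate controls were enzyme with DMSO for no effect and wells without caspase-3 for full effect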
Target sequence (P42574 28-227 limits assumed): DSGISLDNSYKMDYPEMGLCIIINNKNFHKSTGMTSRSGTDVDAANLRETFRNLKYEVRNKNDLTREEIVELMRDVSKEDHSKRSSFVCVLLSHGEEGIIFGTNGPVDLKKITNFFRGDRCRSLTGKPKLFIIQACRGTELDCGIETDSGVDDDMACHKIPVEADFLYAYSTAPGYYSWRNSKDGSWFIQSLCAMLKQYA
SENP luc ctr: counter-screen for SENP inhibitors: luminescence interference. shares compounds with SENP7 inh. Pre-incubated SENP8/Z-RLRGG-aminoluciferin, luciferase luminescence interference. inhibition, % at 12.5 µM. 39% of 6,200 active. AID 488919;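 active = mean inhibition above about 50% when retested at one dose, limit read from the data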;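 note: plate controls were DMSO wells with completed reaction for no effect and substrate without enzyme for full effect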
* hit, by the source's call; · = not tested or not shown.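 Rule for the calls, unless noted: active = mean inhibition above about 50% in the one-dose retest (limit read from the data); inactive = the rest.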

SMILES | SENP8 block-1 | SENP6 block | SENP8 block-2 | SENP1 FRET inh | SENP7 inh | SENP8 conf | SENP6 conf | SENP7 conf | Casp3 select | SENP luc ctr
O=C(c1cccc(Br)c1)c1coc2ccc(O)cc12 | 84* | 86* | 18 | 1 | 72* | 56* | 73* | 95* | 51* | 24
Cc1[nH]c2ccccc2c1CCNC(=O)c1ccc2c(c1[N+](=O)[O-])C(=O)c1ccccc1C2=O | 6 | 18 | 34 | 1 | 7 | · | · | · | · | ·
CN(C)c1ccc(/C=N/NC(=O)c2ccnn2C)cc1 | 91* | 95* | -252 | 1 | 98* | 90* | 90* | 98* | 95* | 88*
Cc1csc(CNC(=O)c2cc(COc3c(C)cccc3C)on2)n1 | 1 | 5 | -52 | -9 | 0 | · | · | · | · | ·
O=C(Nc1ccc(OCc2ccccc2)cc1)Nc1ccccc1C(=O)NCCCN1CCOCC1 | 95* | 95* | -4 | -1 | 97* | 98* | 100* | 103* | 98* | 88*
CCc1ccn2cc(-c3cc(-c4ccccc4)no3)nc2c1 | 90* | 93* | -355 | 2 | 97* | 43 | 93* | 77* | 62* | 7
CC1(C(=O)NS(=O)(=O)c2ccc(F)cc2F)CCN1C(=O)C1(c2ccc(Cl)cc2)CC1 (centres undefined) | · | · | 16 | 2 | · | · | · | · | · | ·
Cc1cc(NS(=O)(=O)c2ccc(NC(=O)Nc3ccccc3)cc2)no1 | 23 | 54* | 20 | 1 | 33 | 34 | 30 | 67* | 69* | 30
CC1CC(C)CN(S(=O)(=O)c2ccc(NC(=O)[C@@H]3CCCN3C(=O)c3cccs3)cc2)C1 (some centres undefined) | -8 | -1 | -1 | 0 | -7 | · | · | · | · | ·
O=C(O)CC1(CC(=O)Nc2ccc(Oc3cccc(C(F)(F)F)c3)nc2)CCCC1 | -1 | -8 | 31 | 3 | -4 | · | · | · | · | ·
CCOC(=O)c1cc2c(=O)c3ccccc3oc2nc1C | 44 | 58* | 7 | 4 | 58* | 42 | 43 | 67* | 74* | 19
CCOc1ccc2nc(NC(=O)CSc3ccc(Cl)cc3)sc2c1 | -9 | -13 | 6 | -1 | 0 | · | · | · | · | ·
CCc1ccc(NC(=O)C(C)Sc2nnc(CN3CCCC3)o2)cc1 (centres undefined) | -3 | 2 | 8 | 2 | -3 | · | · | · | · | ·
Cc1ccc2sc(N(CCCN(C)C)C(=O)c3ccc(Br)s3)nc2c1C | 2 | 11 | 1 | 2 | 0 | · | · | · | · | ·
Cc1ccc(CNc2nc3ccccc3s2)s1 | 76* | 85* | 22 | 3 | 87* | 73* | 72* | 92* | 71* | 34
N/C(=N/OC(=O)c1cccc([N+](=O)[O-])c1)c1cccc([N+](=O)[O-])c1 | -10 | -19 | 26 | 1 | -5 | · | · | · | · | ·
O=C(/C=C/c1ccco1)NC(=S)Nc1cccc(-c2nc3ccccc3s2)c1 | 41 | 63* | -38 | 3 | 5 | 20 | 17 | 7 | 19 | -2
Cc1c(S(=O)(=O)N2CCN(c3ccc(F)cc3)CC2)c(=O)n(C)c(=O)n1C | -8 | -5 | 6 | 0 | -16 | · | · | · | · | ·
Cc1cc(/C=N/Nc2ncnc(N)c2[N+](=O)[O-])c(C)n1-c1ccccc1 | 94* | 0 | 55* | 4 | 97* | 6 | 61* | 95* | 52* | 11
Clc1ccc(-c2nc(-c3ccncc3)no2)c(Cl)c1 | 58* | 63* | 26 | 1 | 77* | 8 | 10 | 26 | 20 | 10
CCOC(=O)c1sc(/N=C/c2ccc(O)cc2O)cc1C | 94* | 96* | -33 | -1 | 9 | 78* | 98* | 101* | 83* | 44
CCC(=O)Nc1cc2nn(-c3ccc(OC)cc3)nc2cc1C | -15 | -15 | -299 | 1 | 57* | 11 | 10 | 15 | 10 | 3
O=C1Nc2ccccc2N(O)N1c1cc(-c2cccc(Cl)c2)no1 | 58* | 39 | 12 | 3 | 60* | 83* | 80* | 93* | 88* | 81*
CCCCCN(C(=O)CCC(=O)OCC(=O)N(C)Cc1ccc(C)cc1)c1c(N)n(CCCC)c(=O)[nH]c1=O | 0 | 15 | 12 | -1 | 1 | · | · | · | · | ·
COc1cccc(NC(=O)NCc2ccccn2)c1 | -4 | 0 | 9 | 0 | -7 | · | · | · | · | ·
SMILES | SENP8 block-1 | SENP6 block | SENP8 block-2 | SENP1 FRET inh | SENP7 inh | SENP8 conf | SENP6 conf | SENP7 conf | Casp3 select | SENP luc ctr
COc1cc2cc(NC(C)=O)cc(NCc3ccccc3)c2cc1OC | 70* | 75* | -313 | -2 | 47 | 10 | 31 | 13 | 6 | -7
CCn1c(=O)c(C(=O)NCc2ccccc2OC)c(O)c2ccccc21 | 7 | -13 | -14 | 3 | 5 | · | · | · | · | ·
C=CCn1c(SCC(=O)N(CCO)CCO)nc2sc3c(c2c1=O)CCC3 | -7 | 9 | 14 | 2 | -4 | · | · | · | · | ·
COc1ccc(/C(N)=N/OC(=O)Cc2cccs2)cc1 | 9 | 51* | 5 | 2 | 1 | 30 | 28 | 67* | 26 | 33
COC(=O)CCCC1=CC2=CC(=O)C(C)(OC(=O)c3cccs3)C(=O)C2=CN1Cc1ccccc1 (centres undefined) | 16 | 25 | 13 | -37 | 5 | · | · | · | · | ·
O=C(c1ccccc1)c1cnc(-c2ccc(Cl)cc2)s1 | 22 | 80* | 31 | 2 | 97* | 14 | 19 | 7 | 25 | 7
COc1ccc(C(=O)C(=NNc2ccccc2)c2ccc(OC)cc2)cc1 | · | · | 11 | 0 | · | · | · | · | · | ·
COc1cccc(NC(=O)c2ccc3snnc3c2)c1 | 48 | 64* | 33 | -1 | 58* | 56* | 52* | 84* | 75* | 64*
c1ccc(Nc2nnc(-c3cccc4ccccc34)o2)cc1 | -2 | -10 | -402 | 1 | 65* | 1 | -8 | 53* | 36 | -3
Cn1c2c(c3ccccc31)CCN(CCCCN1CCN(c3ccccc3)CC1)C2=O | · | · | -43 | 1 | · | · | · | · | · | ·
COCC(C)N1CCC(Oc2ccc(C(=O)N3CCCC3)cc2)CC1 (centres undefined) | -1 | -2 | 7 | -2 | -4 | · | · | · | · | ·
COCCN1Cc2c(sc(C)c2C)N(C(=O)c2ccccc2)C1 | 29 | 51* | -246 | -48 | 5 | 4 | 1 | 32 | 30 | 49
O=C(Nc1ccc(SC(F)F)cc1)c1ccccc1F | 20 | 50* | 16 | 0 | 17 | 37 | 35 | 73* | 41 | 63*
CC(C)(C)C(=O)c1cnc(Nc2ccccc2Cl)s1 | 79* | 90* | -390 | -11 | 83* | 86* | 90* | 97* | 75* | 83*
